According to ChEMBL document CHEMBL4138282, “An Anti-Inflammatory PPAR-γ Agonist from the Jellyfish-Derived Fungus Penicillium chrysogenum J08NF-4” (J Nat Prod, 2018):
Activity calls are given as the source filed them. The rule behind the calls is not given here.

Key:
Format in all cases: cell-based
[1] = molecular target: T1, Peroxisome proliferator-activated receptor gamma (Mus musculus) (UniProt P37238); assay: Agonist activity at PPARgamma in mouse RAW264.7 cells assessed as increase in protein expression level in nuclear fractions at 30 uM after 24 hrs by Western blot assay relative to control
T1 sequence (whole entry): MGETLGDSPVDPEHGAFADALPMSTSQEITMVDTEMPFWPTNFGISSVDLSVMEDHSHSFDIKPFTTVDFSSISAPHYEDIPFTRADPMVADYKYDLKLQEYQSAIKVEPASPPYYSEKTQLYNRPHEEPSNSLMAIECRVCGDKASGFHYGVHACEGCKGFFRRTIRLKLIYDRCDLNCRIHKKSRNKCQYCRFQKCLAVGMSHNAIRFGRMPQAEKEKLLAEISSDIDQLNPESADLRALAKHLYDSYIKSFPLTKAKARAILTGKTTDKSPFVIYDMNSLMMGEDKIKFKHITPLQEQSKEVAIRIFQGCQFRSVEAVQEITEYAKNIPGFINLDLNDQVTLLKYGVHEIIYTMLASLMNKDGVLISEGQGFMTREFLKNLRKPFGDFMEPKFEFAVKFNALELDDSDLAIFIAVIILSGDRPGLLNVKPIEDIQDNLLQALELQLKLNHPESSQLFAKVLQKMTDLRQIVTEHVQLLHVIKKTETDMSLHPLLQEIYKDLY
How it was run: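 Treated RAW 264.7 cells at 10 or 30 μM for 24 h, with rosiglitazone 10 or 30 μM as comparator. Nuclear fractions isolated by NE-PER extraction, protein by BCA, PPAR-γ by Western blot normalized to nuclear TFIIB; three independent experiments.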

[2] = molecular target: T1, Peroxisome proliferator-activated receptor gamma (Mus musculus); assay: Agonist activity at PPARgamma in LPS-stimulated mouse RAW264.7 cells assessed as inhibition of NF-kappaB p65 phosphorylation pretreated with compound for 1 hr followed by LPS stimulation for 30 mins by Western blot assay
How it was run: (§1)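 For the antagonist arm, GW9662 (10 μM) was added 1 h before. Phospho-p65 read by Western blot on 10% SDS-PAGE, β-actin reference; three independent experiments.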

[3] = Cytotoxicity against rat Ac2F cells assessed as reduction in cell viability up to 50 uM after 24 hrs by WST assay
How it was run: (§2)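 Cells in high-glucose DMEM/10% heat-inactivated FBS with penicillin-streptomycin at 37 °C, 5% CO2; seeded 12 h, then exposed to compound for 24 h. WST reagent 1 h at 37 °C, absorbance at 450 nm.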

[4] = molecular target: T1, Peroxisome proliferator-activated receptor gamma (Mus musculus); assay: Agonist activity at PPARgamma in LPS-stimulated mouse RAW264.7 cells assessed as inhibition of NF-kappaB signaling by measuring reduction in IL-6 mRNA level at 50 uM pretreated with compound for 1 hr followed by LPS stimulation for 6 hrs by RT-PCR analysis relative to control
How it was run: (§3)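 Trizol RNA, M-MLV cDNA, 27-cycle PCR, agarose gel with ethidium bromide stain; GAPDH as internal control. Three independent experiments.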

[5] = molecular target: T1, Peroxisome proliferator-activated receptor gamma (Mus musculus); assay: Agonist activity at PPARgamma in LPS-stimulated mouse RAW264.7 cells assessed as inhibition of NF-kappaB signaling by measuring reduction in IL-1beta production pretreated with compound for 1 hr followed by LPS stimulation measured after 24 hrs by ELISA
[6] = molecular target: T1, Peroxisome proliferator-activated receptor gamma (Mus musculus); assay: Agonist activity at PPARgamma in LPS-stimulated mouse RAW264.7 cells assessed as inhibition of NF-kappaB signaling by measuring reduction in TNFalpha mRNA level pretreated with compound for 1 hr followed by LPS stimulation for 6 hrs by RT-PCR analysis; how it was run: as §3
[7] = molecular target: T2, Peroxisome proliferator-activated receptor gamma (Homo sapiens) (UniProt P37231); assay: Agonist activity at full length human flag-tagged PPARgamma1 […] expressed in rat Ac2F cells coexpressing PPRE-X3-TK at 20 uM after 6 hrs by one-glo luciferase reporter gene assay relative to control
T2 sequence (whole entry): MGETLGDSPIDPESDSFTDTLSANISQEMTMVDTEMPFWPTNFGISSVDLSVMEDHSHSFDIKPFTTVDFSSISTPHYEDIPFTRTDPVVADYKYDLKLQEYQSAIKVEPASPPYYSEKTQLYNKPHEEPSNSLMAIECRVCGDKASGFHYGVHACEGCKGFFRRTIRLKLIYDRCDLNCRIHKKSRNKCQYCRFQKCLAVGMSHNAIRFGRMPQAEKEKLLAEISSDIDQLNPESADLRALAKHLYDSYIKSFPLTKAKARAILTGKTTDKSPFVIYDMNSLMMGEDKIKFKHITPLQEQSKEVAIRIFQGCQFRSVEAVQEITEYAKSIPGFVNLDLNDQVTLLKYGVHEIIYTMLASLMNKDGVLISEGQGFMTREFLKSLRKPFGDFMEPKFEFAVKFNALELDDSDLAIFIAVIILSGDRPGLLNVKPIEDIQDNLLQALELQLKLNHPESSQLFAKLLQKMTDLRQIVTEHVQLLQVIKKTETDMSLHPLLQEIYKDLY
How it was run: (§4)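 Rat Ac2F cells at 70–80% confluence transfected by Lipofectamine 2000 with PPRE-X3-TK-luc (1 μg/well) plus pFlag-PPAR-γ1 or pcDNA3 (0.1 μg/well), 4 h, then 10 h in complete medium. Compound (5, 10, 20 μM) or rosiglitazone 5 μM added for 6 h in serum-free medium; ONE-Glo luminescence as fold of control, n = 3.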

[8] = molecular target: T1, Peroxisome proliferator-activated receptor gamma (Mus musculus); assay: Agonist activity at PPARgamma in LPS-stimulated mouse RAW264.7 cells assessed as inhibition of NF-kappaB signaling by measuring reduction in TNFalpha production pretreated with compound for 1 hr followed by LPS stimulation measured after 3 hrs by ELISA
[9] = molecular target: T1, Peroxisome proliferator-activated receptor gamma (Mus musculus); assay: Agonist activity at PPARgamma in LPS-stimulated mouse RAW264.7 cells assessed as inhibition of NF-kappaB signaling by measuring reduction in iNOS mRNA level pretreated with compound for 1 hr followed by LPS stimulation for 6 hrs by RT-PCR analysis; how it was run: as §3
[10] = molecular target: T1, Peroxisome proliferator-activated receptor gamma (Mus musculus); assay: Agonist activity at PPARgamma in LPS-stimulated mouse RAW264.7 cells assessed as inhibition of NF-kappaB signaling by measuring reduction in COX2 protein level pretreated with compound for 1 hr followed by LPS stimulation measured after 24 hrs by Western blot analysis
[11] = molecular target: T1, Peroxisome proliferator-activated receptor gamma (Mus musculus); assay: Agonist activity at PPARgamma in LPS-stimulated mouse RAW264.7 cells assessed as inhibition of NF-kappaB signaling by measuring reduction in COX2 mRNA level pretreated with compound for 1 hr followed by LPS stimulation for 6 hrs by RT-PCR analysis; how it was run: as §3
[12] = molecular target: T1, Peroxisome proliferator-activated receptor gamma (Mus musculus); assay: Agonist activity at PPARgamma in LPS-stimulated mouse RAW264.7 cells assessed as inhibition of NF-kappaB signaling by measuring reduction in IL-6 production pretreated with compound for 1 hr followed by LPS stimulation measured after 24 hrs by ELISA
[13] = molecular target: T1, Peroxisome proliferator-activated receptor gamma (Mus musculus); assay: Agonist activity at PPARgamma in LPS-stimulated mouse RAW264.7 cells assessed as inhibition of NF-kappaB signaling by measuring reduction in IL-6 mRNA level pretreated with compound for 1 hr followed by LPS stimulation for 6 hrs by RT-PCR analysis; how it was run: as §3
[14] = molecular target: T2, Peroxisome proliferator-activated receptor gamma (Homo sapiens); assay: Agonist activity at full length human flag-tagged PPARgamma1 […] expressed in rat Ac2F cells coexpressing PPRE-X3-TK after 6 hrs by one-glo luciferase reporter gene assay; how it was run: as §4
[15] = molecular target: T1, Peroxisome proliferator-activated receptor gamma (Mus musculus); assay: Agonist activity at PPARgamma in LPS-stimulated mouse RAW264.7 cells assessed as inhibition of NF-kappaB p65 phosphorylation at 30 uM pretreated with compound for 1 hr followed by LPS stimulation for 30 mins in presence of PPARgamma antagonist GW9662 by Western blot assay; how it was run: as §1
[16] = molecular target: T1, Peroxisome proliferator-activated receptor gamma (Mus musculus); assay: Agonist activity at PPARgamma in LPS-stimulated mouse RAW264.7 cells assessed as inhibition of NF-kappaB signaling by measuring reduction in NO production pretreated with compound for 1 hr followed by LPS stimulation measured after 24 hrs by Griess assay
How it was run: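 Supernatant mixed 1:1 with Griess reagent, 20 min at 37 °C in the dark, A520; nitrite quantified against 0–100 μM sodium nitrite standards.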

[17] = molecular target: T1, Peroxisome proliferator-activated receptor gamma (Mus musculus); assay: Agonist activity at PPARgamma in LPS-stimulated mouse RAW264.7 cells assessed as inhibition of NF-kappaB signaling by measuring reduction in IL-1beta mRNA level at 50 uM pretreated with compound for 1 hr followed by LPS stimulation for 6 hrs by RT-PCR analysis relative to control; how it was run: as §3
[18] = molecular target: T1, Peroxisome proliferator-activated receptor gamma (Mus musculus); assay: Agonist activity at PPARgamma in LPS-stimulated mouse RAW264.7 cells assessed as inhibition of NF-kappaB signaling by measuring reduction in TNFalpha mRNA level at 50 uM pretreated with compound for 1 hr followed by LPS stimulation for 6 hrs by RT-PCR analysis relative to control; how it was run: as §3
[19] = molecular target: T1, Peroxisome proliferator-activated receptor gamma (Mus musculus); assay: Agonist activity at PPARgamma in LPS-stimulated mouse RAW264.7 cells assessed as inhibition of NF-kappaB signaling by measuring reduction in iNOS protein level pretreated with compound for 1 hr followed by LPS stimulation measured after 24 hrs by Western blot analysis
RAW264.7 = assay: Cytotoxicity against mouse RAW264.7 cells assessed as reduction in cell viability up to 50 uM after 24 hrs by WST assay; settings: raw264.7, 24 h; how it was run: as §2
[20] = molecular target: T1, Peroxisome proliferator-activated receptor gamma (Mus musculus); assay: Agonist activity at PPARgamma in LPS-stimulated mouse RAW264.7 cells assessed as inhibition of NF-kappaB signaling by measuring reduction in iNOS mRNA level at 50 uM pretreated with compound for 1 hr followed by LPS stimulation for 6 hrs by RT-PCR analysis relative to control; how it was run: as §3
[21] = molecular target: T1, Peroxisome proliferator-activated receptor gamma (Mus musculus); assay: Agonist activity at PPARgamma in LPS-stimulated mouse RAW264.7 cells assessed as inhibition of NF-kappaB p65 phosphorylation at 30 uM pretreated with compound for 1 hr followed by LPS stimulation for 30 mins by Western blot assay relative to control; how it was run: as §1
[22] = molecular target: T1, Peroxisome proliferator-activated receptor gamma (Mus musculus); assay: Agonist activity at PPARgamma in LPS-stimulated mouse RAW264.7 cells assessed as inhibition of NF-kappaB signaling by measuring reduction in COX2 mRNA level at 50 uM pretreated with compound for 1 hr followed by LPS stimulation for 6 hrs by RT-PCR analysis relative to control; how it was run: as §3
[23] = molecular target: T1, Peroxisome proliferator-activated receptor gamma (Mus musculus); assay: Agonist activity at PPARgamma in LPS-stimulated mouse RAW264.7 cells assessed as inhibition of NF-kappaB signaling by measuring reduction in IL-1beta mRNA level pretreated with compound for 1 hr followed by LPS stimulation for 6 hrs by RT-PCR analysis; how it was run: as §3

With `CN(CCOc1ccc(CC2SC(=O)NC2=O)cc1)c1ccccn1` (stereo not given) the fold change (FC) [1] was 2.3.
In the case of `COC(=O)CC/C(C)=C/CC/C(C)=C/Cc1cc(O)c(C)cc1O`, the inhibition [2] is reported as “Dose-dependent effect”, the Activity [3] is reported as “Non-Toxic” and the fold change (FC) [4] is reported as 5. For the same molecule, the fold change (FC) [1] was 1.8, the inhibition [5] was “Dose-dependent effect” and the inhibition [6] was “Dose-dependent effect”. For the same molecule, the fold change (FC) [7] was 3, the inhibition [8] was “Dose-dependent effect” and the inhibition [9] was “Dose-dependent effect”. For the same molecule, the inhibition [10] was “Dose-dependent effect”, the inhibition [11] was “Dose-dependent effect” and the inhibition [12] was “Dose-dependent effect”. The inhibition [13] was “Dose-dependent effect”, the Activity [14] was “Dose-dependent effect” and the inhibition [15] was “inactive”. For the same molecule, the inhibition [16] was “Dose-dependent effect”, the fold change (FC) [17] was 2.5 and the fold change (FC) [18] was 2. The inhibition [19] was “Dose-dependent effect”, the Activity (RAW264.7) was “Non-Toxic” and the fold change (FC) [20] was 5. The fold change (FC) [21] was 2.8, the fold change (FC) [22] was 2 and the inhibition [23] was “Dose-dependent effect”.
